{"source": "ChEMBL document CHEMBL5104225", "about": "“Synthesis and structure-activity relationship studies of N-terminal analogues of the lipopeptide antibiotics brevicidine and laterocidine” (RSC Med Chem, 2022)", "assay_type_in_all_cases": "functional", "key": {"Staphylococcus aureus": {"system": "Staphylococcus aureus", "assay": "Antibacterial activity against Staphylococcus aureus USA300 assessed as inhibition of bacterial growth incubated for 18 hrs by CLSI protocol based method", "outline": "(§1)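 Single colonies from blood agar (16 h, 37 °C) grown in TSB at 37 °C, 220 rpm to OD600 ~0.5, then diluted in MHB to 2×10^5 CFU/mL. Mixed with serial MHB dilutions of DMSO stocks in polypropylene plates, sealed, and incubated 18 h at 37 °C, 600 rpm. MIC was taken as the lowest concentration with no visible growth; three technical replicates.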"}, "Escherichia coli [1]": {"system": "Escherichia coli", "assay": "Antibacterial activity against Escherichia coli ATCC 25922 assessed as inhibition of bacterial growth incubated for 18 hrs by CLSI protocol based method", "outline": "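Broth microdilution MIC. Strain streaked from glycerol stock on sheep blood agar (16 h, 37 °C); a colony was grown in TSB at 37 °C, 220 rpm, to OD600 about 0.5. Cells were diluted in MHB to 2×10^5 CFU/mL and added 1:1 to serial dilutions in MHB in polypropylene plates.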"}, "Pseudomonas aeruginosa": {"system": "Pseudomonas aeruginosa", "assay": "Antibacterial activity against Pseudomonas aeruginosa PAO1 assessed as inhibition of bacterial growth incubated for 18 hrs by CLSI protocol based method", "outline": "as §1"}, "Acinetobacter baumannii": {"system": "Acinetobacter baumannii", "assay": "Antibacterial activity against Acinetobacter baumannii ATCC 17961 assessed as inhibition of bacterial growth incubated for 18 hrs by CLSI protocol based method", "outline": "as §1"}, "Klebsiella pneumoniae": {"system": "Klebsiella pneumoniae", "assay": "Antibacterial activity against Klebsiella pneumoniae ATCC 13883 assessed as inhibition of bacterial growth incubated for 18 hrs by CLSI protocol based method", "outline": "as §1"}, "Escherichia coli [2]": {"system": "Escherichia coli", "assay": "Antibacterial activity against colistin-resistant Escherichia coli ATCC 25922 carrying MCR-1 gene assessed as inhibition of bacterial growth incubated for 18 hrs by CLSI protocol based method", "outline": "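Broth microdilution MIC. MCR-1 strain grown from glycerol stock in TSB with kanamycin (16 h, 37 °C, 220 rpm), diluted 100-fold in the same medium and grown to OD600 about 0.5. Cells were diluted in MHB to 2×10^5 CFU/mL and added 1:1 to serial dilutions in MHB. Incubated 18 h, 37 °C, 600 rpm; visual lowest no-growth concentration; three technical replicates.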"}}, "note": "Bridge positions count the residues as written; N and C are the ends. Square brackets hold non-standard residues; d marks the D form. Peptide text beside a SMILES is read from it. * marks the point of attachment. ξ: configuration not given here. Palmitoyl = CCCCCCCCCCCCCCCC(=O)*; Hexanoyl(4ξ-Me) = CCC(C)CCC(=O)*; Myristoyl = CCCCCCCCCCCCCC(=O)*; dOrn = NCCC[C@@H](N)C(=O)O; Orn = NCCC[C@H](N)C(=O)O", "data": [{"compound": "CCC(C)CCC(=O)N[C@H](CC(N)=O)C(=O)N[C@H](Cc1ccc(O)cc1)C(=O)N[C@H](Cc1c[nH]c2ccccc12)C(=O)N[C@H](CCCN)C(=O)N[C@@H](CCCN)C(=O)NCC(=O)N[C@H](CCCN)C(=O)N[C@@H](Cc1c[nH]c2ccccc12)C(=O)N[C@@H]1C(=O)N[C@@H]([C@@H](C)CC)C(=O)NCC(=O)N[C@@H](CO)C(=O)O[C@@H]1C", "note": "(stereo partly drawn) ({Hexanoyl(4ξ-Me)}-[dN][dY][dW][dOrn][Orn]G[dOrn]WTIGS; ester 9-C)", "values": [{"measurement": "MIC", "setting": "Staphylococcus aureus", "result": "> 32", "unit": "µg/mL"}, {"measurement": "MIC", "setting": "Escherichia coli [1]", "result": 4, "unit": "µg/mL"}, {"measurement": "MIC", "setting": "Pseudomonas aeruginosa", "result": 8, "unit": "µg/mL"}, {"measurement": "MIC", "setting": "Acinetobacter baumannii", "result": 4, "unit": "µg/mL"}, {"measurement": "MIC", "setting": "Klebsiella pneumoniae", "result": 2, "unit": "µg/mL"}, {"measurement": "MIC", "setting": "Escherichia coli [2]", "result": 4, "unit": "µg/mL"}]}, {"compound": "CCCCCCCCCCCCCC(=O)N[C@H](CC(N)=O)C(=O)N[C@H](Cc1ccc(O)cc1)C(=O)N[C@H](Cc1c[nH]c2ccccc12)C(=O)N[C@H](CCCN)C(=O)N[C@@H](CCCN)C(=O)NCC(=O)N[C@H](CCCN)C(=O)N[C@@H](Cc1c[nH]c2ccccc12)C(=O)N[C@@H]1C(=O)N[C@@H]([C@@H](C)CC)C(=O)NCC(=O)N[C@@H](CO)C(=O)O[C@@H]1C", "note": "(Myristoyl-[dN][dY][dW][dOrn][Orn]G[dOrn]WTIGS; ester 9-C)", "values": [{"measurement": "MIC", "setting": "Staphylococcus aureus", "result": "> 32", "unit": "µg/mL"}, {"measurement": "MIC", "setting": "Escherichia coli [1]", "result": 16, "unit": "µg/mL"}, {"measurement": "MIC", "setting": "Pseudomonas aeruginosa", "result": 32, "unit": "µg/mL"}, {"measurement": "MIC", "setting": "Acinetobacter baumannii", "result": 4, "unit": "µg/mL"}, {"measurement": "MIC", "setting": "Klebsiella pneumoniae", "result": 32, "unit": "µg/mL"}, {"measurement": "MIC", "setting": "Escherichia coli [2]", "result": 16, "unit": "µg/mL"}]}, {"compound": "COLISTIN", "values": [{"measurement": "MIC", "setting": "Staphylococcus aureus", "result": "> 32", "unit": "µg/mL"}, {"measurement": "MIC", "setting": "Escherichia coli [1]", "result": 0.5, "unit": "µg/mL"}, {"measurement": "MIC", "setting": "Pseudomonas aeruginosa", "result": 4, "unit": "µg/mL"}, {"measurement": "MIC", "setting": "Acinetobacter baumannii", "result": "< 0.25", "unit": "µg/mL"}, {"measurement": "MIC", "setting": "Klebsiella pneumoniae", "result": 0.5, "unit": "µg/mL"}, {"measurement": "MIC", "setting": "Escherichia coli [2]", "result": 8, "unit": "µg/mL"}]}, {"compound": "CC[C@H](C)[C@@H]1NC(=O)[C@@H](NC(=O)[C@H](Cc2c[nH]c3ccccc23)NC(=O)[C@@H](CCCN)NC(=O)CNC(=O)[C@H](CCCN)NC(=O)[C@@H](CCCN)NC(=O)[C@@H](Cc2c[nH]c3ccccc23)NC(=O)[C@@H](Cc2ccc(O)cc2)NC(=O)[C@H](N)CC(N)=O)[C@@H](C)OC(=O)[C@H](CO)NC(=O)CNC1=O", "values": [{"measurement": "MIC", "setting": "Staphylococcus aureus", "result": "> 32", "unit": "µg/mL"}, {"measurement": "MIC", "setting": "Escherichia coli [1]", "result": "> 32", "unit": "µg/mL"}, {"measurement": "MIC", "setting": "Pseudomonas aeruginosa", "result": 16, "unit": "µg/mL"}, {"measurement": "MIC", "setting": "Acinetobacter baumannii", "result": "> 32", "unit": "µg/mL"}, {"measurement": "MIC", "setting": "Klebsiella pneumoniae", "result": "> 32", "unit": "µg/mL"}]}, {"compound": "CC[C@H](C)[C@@H]1NC(=O)[C@@H](NC(=O)[C@H](Cc2c[nH]c3ccccc23)NC(=O)[C@@H](CCCN)NC(=O)CNC(=O)[C@H](CCCN)NC(=O)[C@@H](CCCN)NC(=O)[C@@H](Cc2c[nH]c3ccccc23)NC(=O)[C@@H](Cc2ccc(O)cc2)NC(=O)[C@H](N)CO)[C@@H](C)OC(=O)CNC(=O)CNC(=O)[C@H](CC(N)=O)NC1=O", "note": "(H-[dS][dY][dW][dOrn][Orn]G[dOrn]WTINGG; ester 9-C)", "values": [{"measurement": "MIC", "setting": "Staphylococcus aureus", "result": "> 32", "unit": "µg/mL"}, {"measurement": "MIC", "setting": "Escherichia coli [1]", "result": "> 32", "unit": "µg/mL"}, {"measurement": "MIC", "setting": "Pseudomonas aeruginosa", "result": "> 32", "unit": "µg/mL"}, {"measurement": "MIC", "setting": "Acinetobacter baumannii", "result": "> 32", "unit": "µg/mL"}, {"measurement": "MIC", "setting": "Klebsiella pneumoniae", "result": "> 32", "unit": "µg/mL"}]}, {"compound": "CCCCCCCCCCCCCCCC(=O)N[C@H](CC(N)=O)C(=O)N[C@H](Cc1ccc(O)cc1)C(=O)N[C@H](Cc1c[nH]c2ccccc12)C(=O)N[C@H](CCCN)C(=O)N[C@@H](CCCN)C(=O)NCC(=O)N[C@H](CCCN)C(=O)N[C@@H](Cc1c[nH]c2ccccc12)C(=O)N[C@@H]1C(=O)N[C@@H]([C@@H](C)CC)C(=O)NCC(=O)N[C@@H](CO)C(=O)O[C@@H]1C", "note": "(Palmitoyl-[dN][dY][dW][dOrn][Orn]G[dOrn]WTIGS; ester 9-C)", "values": [{"measurement": "MIC", "setting": "Staphylococcus aureus", "result": "> 32", "unit": "µg/mL"}, {"measurement": "MIC", "setting": "Escherichia coli [1]", "result": "> 32", "unit": "µg/mL"}, {"measurement": "MIC", "setting": "Pseudomonas aeruginosa", "result": "> 32", "unit": "µg/mL"}, {"measurement": "MIC", "setting": "Acinetobacter baumannii", "result": 32, "unit": "µg/mL"}, {"measurement": "MIC", "setting": "Klebsiella pneumoniae", "result": "> 32", "unit": "µg/mL"}]}, {"compound": "CC[C@H](C)[C@@H]1NC(=O)[C@@H](NC(=O)[C@H](Cc2c[nH]c3ccccc23)NC(=O)[C@@H](CCCN)NC(=O)CNC(=O)[C@H](CCCN)NC(=O)[C@@H](CCCN)NC(=O)[C@@H](Cc2c[nH]c3ccccc23)NC(=O)[C@@H](Cc2ccc(O)cc2)NC(=O)[C@@H](CC(N)=O)NC(C)=O)[C@@H](C)OC(=O)[C@H](CO)NC(=O)CNC1=O", "note": "(Ac-[dN][dY][dW][dOrn][Orn]G[dOrn]WTIGS; ester 9-C)", "values": [{"measurement": "MIC", "setting": "Staphylococcus aureus", "result": "> 32", "unit": "µg/mL"}, {"measurement": "MIC", "setting": "Escherichia coli [1]", "result": "> 32", "unit": "µg/mL"}, {"measurement": "MIC", "setting": "Pseudomonas aeruginosa", "result": 8, "unit": "µg/mL"}, {"measurement": "MIC", "setting": "Acinetobacter baumannii", "result": "> 32", "unit": "µg/mL"}, {"measurement": "MIC", "setting": "Klebsiella pneumoniae", "result": "> 32", "unit": "µg/mL"}]}, {"compound": "CC[C@H](C)[C@@H]1NC(=O)[C@@H](NC(=O)[C@H](Cc2c[nH]c3ccccc23)NC(=O)[C@@H](CCCN)NC(=O)CNC(=O)[C@H](CCCN)NC(=O)[C@@H](CCCN)NC(=O)[C@@H](Cc2c[nH]c3ccccc23)NC(=O)[C@@H](Cc2ccc(O)cc2)NC(=O)[C@@H](CO)NC(C)=O)[C@@H](C)OC(=O)CNC(=O)CNC(=O)[C@H](CC(N)=O)NC1=O", "note": "(Ac-[dS][dY][dW][dOrn][Orn]G[dOrn]WTINGG; ester 9-C)", "values": [{"measurement": "MIC", "setting": "Staphylococcus aureus", "result": "> 32", "unit": "µg/mL"}, {"measurement": "MIC", "setting": "Escherichia coli [1]", "result": "> 32", "unit": "µg/mL"}, {"measurement": "MIC", "setting": "Pseudomonas aeruginosa", "result": 16, "unit": "µg/mL"}, {"measurement": "MIC", "setting": "Acinetobacter baumannii", "result": "> 32", "unit": "µg/mL"}, {"measurement": "MIC", "setting": "Klebsiella pneumoniae", "result": "> 32", "unit": "µg/mL"}]}]}
